Source: ChEMBL document CHEMBL3227936, “Actions of two dopamine derivatives at adreno- and cholinoceptors” (J Med Chem, 1979)
Activity calls are given as the source filed them. No cut-off for these calls is given here.

Tests used:
Acetylcholinesterase = target: T1, Acetylcholinesterase (Gallus gallus, UniProt P36196); assay: Inhibition of acetylcholine esterase in chicken biventer cervicis muscle assessed as rate of acetylcholine hydrolysis by Ellman's method; design: species or system Muscle tissue; settings: read-out: I50
T1 sequence (P36196 whole entry): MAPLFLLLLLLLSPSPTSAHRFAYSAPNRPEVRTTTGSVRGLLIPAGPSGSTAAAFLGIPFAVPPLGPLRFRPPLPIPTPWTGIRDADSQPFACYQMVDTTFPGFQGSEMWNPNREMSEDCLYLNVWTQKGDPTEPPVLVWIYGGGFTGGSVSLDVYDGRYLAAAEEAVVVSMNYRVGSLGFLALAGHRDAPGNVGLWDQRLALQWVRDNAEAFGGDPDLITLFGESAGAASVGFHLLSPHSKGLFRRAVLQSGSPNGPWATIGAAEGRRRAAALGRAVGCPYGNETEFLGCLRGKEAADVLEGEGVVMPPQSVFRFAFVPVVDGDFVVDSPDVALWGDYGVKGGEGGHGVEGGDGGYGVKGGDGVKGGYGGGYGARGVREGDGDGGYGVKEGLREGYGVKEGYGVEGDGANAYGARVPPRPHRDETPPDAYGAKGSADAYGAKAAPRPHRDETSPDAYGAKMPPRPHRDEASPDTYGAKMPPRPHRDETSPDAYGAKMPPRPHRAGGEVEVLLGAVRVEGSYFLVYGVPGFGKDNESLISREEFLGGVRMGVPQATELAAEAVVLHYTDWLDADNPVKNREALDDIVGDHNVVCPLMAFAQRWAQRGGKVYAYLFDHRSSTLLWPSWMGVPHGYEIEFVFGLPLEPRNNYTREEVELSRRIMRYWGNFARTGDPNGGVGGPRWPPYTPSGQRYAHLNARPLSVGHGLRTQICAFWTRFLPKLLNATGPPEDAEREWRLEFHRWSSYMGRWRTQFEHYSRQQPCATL
In short: (§1)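 Chick biventer cervicis muscle homogenates were assayed for cholinesterase with acetylthiocholine as substrate by Ellman's colorimetric method as modified by Gandiha et al. Absorbance change was read at 412 nm. Hydrolysis rates (µmol min^-1 g^-1) were compared with and without drug.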

Cavia porcellus [1] = species on record: Cavia porcellus; assay: Agonist activity at muscarinic acetylcholine receptor in guinea pig ileum smooth muscle assessed as contraction measured after compound washout; format: tissue-based
In short: (§2)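 Guinea pig ileum segments were kept in Tyrode solution at 32 °C and bubbled with air. Isotonic contractions to cholinergic agonists were recorded, and log concentration–effect curves were built. Points are means of at least four experiments.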

Gallus gallus [2] = species on record: Gallus gallus; assay: Agonist activity at cholinergic receptor isolated from chicken biventer cervicis nerve muscle assessed as >10 ug/ml
Cavia porcellus [3] = species on record: Cavia porcellus; assay: Agonist activity at muscarinic acetylcholine receptor in guinea pig ileum smooth muscle assessed as contraction in presence of atropine; format: tissue-based
In short: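 Guinea pig ileum was kept in Tyrode solution at 32 °C and aerated. Isotonic contractions were recorded, and concentration–effect curves were repeated after atropine 1×10^-8 M. Points are means of at least four experiments.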

Cavia porcellus [4] = species on record: Cavia porcellus; assay: Agonist activity at muscarinic acetylcholine receptor in guinea pig ileum smooth muscle assessed as contraction; format: tissue-based; in short: as §2
Felis catus [5] = assay: Reduction of mean blood pressure in atropinized-cat at 0.2 to 3 mg/kg, iv in presence of phentolamine; format: functional, organism-based
In short: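 In atropinized cats (atropine 1 mg/kg) under chloralose–pentobarbitone anesthesia, drugs in acid saline pH 4.5 were given iv. Mean blood pressure responses were recorded with phentolamine 2 mg/kg.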

Felis catus [6] = assay: Reduction of twitch tension in soleus muscle of electrically stimulated cat at 0.2 to 3 mg/kg, iv; format: functional, organism-based
In short: (§3)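 Adult cats of either sex were anesthetized with α-chloralose 80 mg/kg plus sodium pentobarbitone 6 mg/kg ip, and nearly all were bilaterally vagotomized. Drugs were given iv via a femoral or brachial vein in acid-0.9% saline (pH 4.5). The sciatic nerve was stimulated to evoke soleus contractions, with maximal twitches at 0.1 Hz. Responses were recorded continuously.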

Felis catus [7] = assay: Reduction of mean blood pressure in cat at 0.2 to 3 mg/kg, iv; format: functional, organism-based; in short: as §3
Gallus gallus [8] = species on record: Gallus gallus; assay: Agonist activity at cholinergic receptor in chicken biventer cervicis nerve muscle assessed as blockade of twitch response at 10 to 200 ug/ml in presence of physostigmine
Felis catus [9] = assay: Reduction of twitch tension in soleus muscle of electrically stimulated cat at 0.2 to 3 mg/kg, iv in presence of antagonist propranolol; format: functional, organism-based
In short: (§4)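 In chloralose–pentobarbitone anesthetized cats, the sciatic nerve was stimulated to evoke soleus contractions. Drugs were given iv in acid saline pH 4.5, and responses were recorded after propranolol 0.4 mg/kg.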

Felis catus [10] = assay: Reduction of heart rate in cat at 0.2 to 3 mg/kg, iv; format: functional, organism-based; in short: as §3
Felis catus [11] = assay: Reduction of fused incomplete tetanic contraction in soleus muscle of electrically stimulated cat at 0.2 to 3 mg/kg, iv in presence of antagonist propranalol; format: functional, organism-based; in short: as §4
[12] = target: T2, Acetylcholinesterase (Gallus gallus) (UniProt P36196); assay: Inhibition of acetylcholine esterase in chicken biventer cervicis muscle assessed as rate of acetylcholine hydrolysis at 1.3 X 10^-3 M by Ellman's method; settings: Muscle tissue; in short: as §1
T2 sequence (whole entry): T1 sequence (P36196 whole entry)

Gallus gallus [13] = species on record: Gallus gallus; assay: Agonist activity at cholinergic receptor in chicken biventer cervicis nerve muscle assessed as blockade of twitch response at 10 to 200 ug/ml in presence of tetanus
Gallus gallus [14] = species on record: Gallus gallus; assay: Agonist activity at cholinergic receptor in chicken biventer cervicis nerve muscle assessed as blockade of twitch response at 10 to 200 ug/ml in presence of choline
Felis catus [15] = assay: Reduction of fused incomplete tetanic contraction in soleus muscle of electrically stimulated cat at 0.2 to 3 mg/kg, iv; format: functional, organism-based; in short: as §3
Felis catus [16] = assay: Reduction of mean blood pressure in cat at 0.2 to 3 mg/kg, iv in presence of atropine; format: functional, organism-based
In short: (§5)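 Cats were anesthetized with α-chloralose 80 mg/kg plus pentobarbitone 6 mg/kg ip and vagotomized. Drugs were given iv in acid saline pH 4.5. Heart rate and blood pressure responses were recorded before and after atropine 1 mg/kg.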

Felis catus [17] = assay: Reduction of heart rate in cat at 0.2 to 3 mg/kg, iv in presence of atropine; format: functional, organism-based; in short: as §5
Gallus gallus [18] = species on record: Gallus gallus; assay: Agonist activity at cholinergic receptor in chicken biventer cervicis nerve muscle assessed as blockade of twitch response at 10 to 200 ug/ml in presence of caffeine
Gallus gallus [19] = species on record: Gallus gallus; assay: Agonist activity at cholinergic receptor in chicken biventer cervicis nerve muscle assessed as blockade of twitch accompanied with contracture at 10 to 200 ug/ml
Cavia porcellus [20] = species on record: Cavia porcellus; assay: Agonist activity at muscarinic acetylcholine receptor in guinea pig ileum smooth muscle assessed as contraction in presence of hexamethonium; format: tissue-based; in short: as §2
Gallus gallus [21] = species on record: Gallus gallus; assay: (§6) Agonist activity at cholinergic receptor in chicken biventer cervicis nerve muscle assessed as twitch augmentation accompanied with contracture at 1 to 10 ug/ml
Gallus gallus [22] = species on record: Gallus gallus; assay: Agonist activity at cholinergic receptor in chicken biventer cervicis nerve muscle assessed as twitch blockade at 1 to 10 ug/ml
Gallus gallus [23] = species on record: Gallus gallus; assay: as §6; remark: listed apart in the source
Felis catus [24] = assay: Induction of fasiculated twitches in skeletal muscle of electrically stimulated cat at 0.2 to 3 mg/kg, iv relative to control; format: organism-based, Muscle tissue; design: dose 0.2-3 mg/kg, route intravenous; settings: in vivo; in short: as §3
Gallus gallus [25] = species on record: Gallus gallus; assay: Agonist activity at cholinergic receptor isolated from chicken biventer cervicis nerve muscle assessed as >10 ug/ml measured after compound washout
[26] = target: T2, Acetylcholinesterase (Gallus gallus); assay: Inhibition of acetylcholine esterase in chicken biventer cervicis muscle assessed as rate of acetylcholine hydrolysis at 37 uM by Ellman's method; settings: Muscle tissue; in short: as §1

## CNC(=O)Oc1ccc2c(c1)[C@]1(C)CCN(C)[C@@H]1N2C [PHYSOSTIGMINE]
Acetylcholinesterase
  IC50: 0.02 µM

## C[N+](C)(C)CCOC(N)=O
Cavia porcellus [1]
  Activity: inactive
Gallus gallus [2]
  Activity: Active
Cavia porcellus [3]
  Activity: inactive
Cavia porcellus [4]
  Activity: Active

## CC1NCCc2cc(O)c(O)cc21 (stereo unspecified)
Felis catus [5]
  Activity: inactive
Felis catus [6]
  Activity: Active
Felis catus [7]
  Activity: Dose-dependent effect
Gallus gallus [8]
  Activity: Active
Felis catus [9]
  Activity: inactive
Felis catus [10]
  Activity: Active
Felis catus [11]
  Activity: inactive
[12]
  Activity: 7.48 µmol/min/g
Gallus gallus [13]
  Activity: Active
Cavia porcellus [4]
  Activity: inactive
Gallus gallus [14]
  Activity: Active
Felis catus [15]
  Activity: Active
Felis catus [16]
  Activity: inactive
Felis catus [17]
  Activity: inactive
Gallus gallus [18]
  Activity: Active
Gallus gallus [19]
  Activity: Active

## Br.CC1(C)NCCc2cc(O)c(O)cc21
Cavia porcellus [20]
  Activity: Active
Gallus gallus [21]
  Activity: Active
Felis catus [5]
  Activity: inactive
Gallus gallus [22]
  Activity: inactive
Cavia porcellus [1]
  Activity: inactive
Gallus gallus [23]
  Activity: Active
Felis catus [7]
  Activity: Dose-dependent effect
Felis catus [24]
  Activity: <= 100%
Acetylcholinesterase
  IC50: 37 µM
Gallus gallus [2]
  Activity: Active
Cavia porcellus [3]
  Activity: inactive
Cavia porcellus [4]
  Activity: Active
Gallus gallus [25]
  Activity: inactive
Felis catus [16]
  Activity: inactive
[26]
  Activity: 3.55 µmol/min/g
